# CAL PDZ FP-1: human CAL PDZ-peptide interaction inhibition; Q9HD26; purified CAL PDZ, TMR-peptide fluorescence polarization, 1 h; inhibition, % at 20 µM; actives 0.02% (n = 330,000); AID 504414;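 active means highest replicate inhibition of at least 40%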;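 further: plate controls were DMSO neutral control wells for no effect and unlabeled competitor peptide control wells for full effect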
#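 material = purified tagged CAL PDZ domain construct (CerCALP) | compound dosing = 20 µM, one dose | times = 1 h at RT | measured by = fluorescence polarization from S- and P-plane intensities, G-factor corrected | read-out = inhibition from polarization loss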
# DDE Tn6 FP inh: DD(E)-Tn6 binding inhibition, primary FP screen; P02675; Fibrin DD(E) TRITC-Tn6 fluorescence polarization displacement; inhibition, % at 8.3 µM; actives 0.21% (n = 370,000); AID 720509;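 active means inhibition above a per-campaign cutoff: mean of compounds within control limits plus 3 SD, cut at about 15% in these data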;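 further: 0% = median of all compound wells on the plate and 100% = blocking peptide control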
# Target sequence (P02675 whole entry, looked up): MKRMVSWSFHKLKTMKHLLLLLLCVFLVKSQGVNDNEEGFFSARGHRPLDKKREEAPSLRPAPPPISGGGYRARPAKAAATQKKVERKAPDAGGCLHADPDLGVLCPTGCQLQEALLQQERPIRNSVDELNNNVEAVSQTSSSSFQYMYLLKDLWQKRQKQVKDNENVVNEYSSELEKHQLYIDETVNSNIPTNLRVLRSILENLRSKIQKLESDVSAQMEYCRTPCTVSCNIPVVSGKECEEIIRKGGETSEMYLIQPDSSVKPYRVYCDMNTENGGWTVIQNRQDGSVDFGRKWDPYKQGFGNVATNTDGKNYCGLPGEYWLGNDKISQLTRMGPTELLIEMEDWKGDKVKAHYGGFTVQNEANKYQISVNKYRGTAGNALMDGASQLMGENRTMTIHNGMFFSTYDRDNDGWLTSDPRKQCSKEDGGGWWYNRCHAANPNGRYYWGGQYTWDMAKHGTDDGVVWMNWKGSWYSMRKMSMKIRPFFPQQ
# ARNT TACC3 PPI: disrupts binding between human ARNT and TACC3; actives 0.66% (n = 390,000); AID 623870; AlphaScreen His-ARNT PAS-B/GST-TACC3 binding, luminescence; TACC3 fragment carries E629A point mutation; inhibition, % at 9.99 µM;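 active means mean inhibition of replicates at least 50% and at least half of replicates each reaching 50%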;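 further: 0% = complete ARNT plus TACC3 wells and 100% = ARNT alone without TACC3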
# CAL PDZ FP-2: inhibitors of human CAL PDZ peptide binding; Q9HD26; purified CAL PDZ, TMR-peptide fluorescence polarization, 1 h; inhibition, % at 24.9 µM; actives 0.92% (n = 300,000); AID 602252;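 active means mean inhibition of at least 30% with at least half of replicates also reaching 30%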;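 further: 0% = DMSO neutral control and 100% = excess unlabeled competitor peptide PRC23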
# Tn7 DDE FP: disrupts Tn7 cyclic peptide binding to fibrin D-Dimer-E complex | P02675 | FP displacement of FITC-Tn7 peptide from fibrin DD(E); 0% = median of compound wells per plate | inhibition, % at 8.3 µM | actives 0.13% (n = 370,000) | AID 720508;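 active means inhibition above the mean of compounds falling within the control limits plus 3 SD of them, cut at about 14% in these data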;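 further: 0% = plate median of compound wells and 100% = 10 µM Aha-Tn7 peptide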
#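 system = human fibrin DD(E) protein | quantity = DD(E) 2 µM final | medium = Tris/NaCl/CaCl2 buffer, pH 7.8 | also added = labelled Tn7 tracer, 0.1 µM | compound dosing = single point at 8.3 µM | timing = compound with protein 10 min, then 3 h after probe, room temperature | signal = FP measurement | benchmarks = Aha-Tn7 high control | repeats = one replicate per compound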
# GRK2 inh: inhibitors of human GRK2 displacing RNA aptamer. inhibition of aptamer binding, % at 10 µM. AID 488847. bead flow cytometry, FAM-aptamer displacement from GRK2. actives 0.59% (n = 330,000). P25098;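 active means inhibition of aptamer binding above 40%, roughly 3 SD of noise, on plates passing a quality check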;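 further: median bead fluorescence of bound FAM aptamer so fluorescent compounds give negative values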
# Starred values were filed as active, the others as inactive; . = no result given; + = active, no number. A selection: hits, their analogues and other compounds. The true share with any hit is near 1.8%.
SMILES,CAL PDZ FP-1,DDE Tn6 FP inh,ARNT TACC3 PPI,CAL PDZ FP-2,Tn7 DDE FP,GRK2 inh
O=C(Nc1ccc2cn[nH]c2c1)c1ccccc1F,-1,-2,-9,85*,-2,2
CCOc1ccc(S(=O)(=O)NC(C)C(=O)NCc2ccc3c(c2)OCO3)cc1 (stereo not given),0,3,1,76*,-7,0
O=C(C1CC(=O)N(C2CCCC2)C1)N1CCN(c2ccccc2F)CC1 (stereo not given),0,1,.,.,4,0
CC=Cc1ccc2n(c1=O)C[C@@H]1[C@@H](CO)[C@H](C(=O)N3CCCCC3)N(Cc3ccccc3OC)[C@H]21 (mixture of isomers),.,.,-31,.,.,.
COc1cccc(-c2cccc(-c3nc(C(=O)O)cc4c3[C@H](CCO)N(S(=O)C(C)(C)C)C4)c2)c1 (stereo not given in full),.,.,-4,.,.,.
C[C@H]1CN([C@@H](C)CO)C(=O)c2cc(NC(=O)Cn3cnnn3)ccc2O[C@H]1CN(C)S(=O)(=O)c1ccc(F)cc1,.,.,-3,.,.,.
CCn1c(C)nc2cc(C(=O)N/N=C/c3cccc(OC)c3O)ccc21,-3,-12,40*,-11,6,7
O=C(CCNC(=O)c1ccc([N+](=O)[O-])cc1)NC1CCCc2ccccc21 (stereo not given),-2,-1,1,0,3,.
C=CCNCCOCCOc1ccc(C)cc1Br,-1,1,0,32*,2,0
O=C(Nc1cccnc1)c1cc(-c2ccc(Br)cc2)nc2ccccc12,0,-5,0,68*,-1,1
CCc1ccc(CNC(=O)C2CCCN(c3nnc(C)c4c(C)n(-c5ccccc5)nc34)C2)cc1 (stereo not given),-2,-6,1,64*,-5,0
COc1ccc(-c2c(C)nn3c(N)c(-c4ccccc4)cnc23)cc1OC,0,-5,-1,-4,1,1
CO[C@H]1CN(C)C(=O)c2cc(NC(=O)C3CC3)ccc2OC[C@@H](C)N(Cc2cc(F)ccc2F)C[C@@H]1C,.,.,1,.,.,.
COc1ccc(NCc2ccccc2[N+](=O)[O-])cc1OC,0,1,11,1,4,4
Cc1ccc(NC(=O)Cn2nnc(-c3ccccc3F)n2)c(C)c1,.,3,.,.,-1,.
C=CCC1(C#N)C(SC)=NC2=C(C(=O)CC(C)(C)C2)C1c1ccc(Br)cc1 (stereo not given),-3,-3,6,2,-7,0
Cc1ccc(C)c(N2CCN(Cc3nnnn3C3CCCCC3)CC2)c1,0,3,-7,3,-6,0
CCOc1ncccc1C(=O)OCC(=O)Nc1nnc(-c2ccccc2)o1,0,-1,54*,.,2,4
CN1C(=O)c2cc(NC(=O)C3CCOCC3)ccc2OC[C@@H]2O[C@H](CC(=O)NCCc3ccncc3)CC[C@H]21,.,.,-4,.,.,.
CNC[C@H]1OCCCC[C@H](C)Oc2ccc(NS(=O)(=O)c3c(C)noc3C)cc2C(=O)N([C@H](C)CO)C[C@@H]1C,.,.,-15,.,.,.
COCCNC(=O)c1cc2cc(Br)cc(Br)c2oc1=O,-1,3,0,48*,-5,0
O=C(CN1CCN(CC(=O)Nc2cccc(F)c2)CC1)Nc1ccc(-c2ccccc2)cc1,-1,-2,-1,58*,0,0
Cc1nc(Nc2ccc(C(=O)O)cc2)sc1-c1ccccc1,0,2,-1,56*,-4,4
Cc1cccc(NC(=O)CNC(=O)c2cccc(-n3cccc3)c2)c1C,0,0,-3,-2,2,50*
COc1cccc(CNc2cccc3cccnc23)c1O,-2,11,23,.,1,0
Oc1c(CNc2ccccc2)cc(COCc2ccccc2)c2cccnc12,-1,1,57*,-1,-6,1
CCCNC(=O)N[C@@H]1CC[C@H](CC(=O)NCCc2ccccc2)O[C@@H]1CO,.,.,-23,.,.,.
CCN(CC)CCNC(=O)C(=O)Nc1ccc(C(=O)OC)cc1,-1,-1,-4,+,3,0
CC1=C/C(=N\N=C2\NC(=O)C(CC(=O)Nc3ccccc3)S2)CC(C)(C)C1 (stereo not given),0,1,3,1,-5,0

# Source: PubChem BioAssay
